Source: ChEMBL document CHEMBL2413057, “Synthesis and in vitro evaluation of new ethyl and methyl quinoxaline-7-carboxylate 1,4-di-N-oxide against Entamoeba histolytica” (Bioorg Med Chem, 2013)
pIC50: −log10 of the molar value.

Columns and labels:
Entamoeba histolytica = test: Antiamoebic activity against trophozoite stage of Entamoeba histolytica HM-1:IMSS assessed as growth inhibition after 48 hrs by microdilution method; type: functional, organism-based; conditions: for pIC50: Entamoeba histolytica, HM-1:IMSS, 48 h, read-out: IC50
How it was run: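 Axenic log-phase HM1:IMSS trophozoites grown in BI-S-33 medium with 20% calf serum, viability counted by trypan blue, seeded at 10⁵/mL (100 µL per well). Compounds dissolved in 0.1% DMSO, two-fold serial dilutions in medium. Incubated 37 °C, 48 h, then WST-1 added for 4 h at 37 °C, OD 490 nm. IC50 by linear regression of % inhibition versus concentration, duplicate, mean ± SD.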

Vero = test: Cytotoxicity against african green monkey Vero cells assessed as cell viability after 48 hrs by WST-1 assay; type: cell-based; conditions: Chlorocebus sabaeus
How it was run: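 VERO cells in MEM with 0.1 mM nonessential amino acids, 1 mM pyruvate and 10% FBS, 37 °C, 5% CO₂. Plated at 10⁴ cells/well, 24 h before dosing. Compounds diluted in complete medium to 0.1–100 µM, 48 h exposure against an untreated control. WST-1 added for 4 h at 37 °C. Quadruplicate, repeated twice, mean ± SD, ANOVA.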

[1] = Selectivity index, ratio of IC50 for african green monkey Vero cells to IC50 for trophozoite stage of Entamoeba histolytica HM-1:IMSS
How it was run: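 Computed as VERO toxicity IC50 divided by the E. histolytica IC50, where each IC50 is the concentration that kills 50% of the respective cells.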

| Structure (SMILES) | pIC50 (Entamoeba histolytica) | pIC50 (Vero) | Ratio IC50 [1] | IC50 (Entamoeba histolytica) |
| --- | --- | --- | --- | --- |
| CCOC(=O)c1ccc2no[n+]([O-])c2c1 | 3.66 |  |  |  |
| COC(=O)c1ccc2c(c1)[n+]([O-])c(C(=O)c1cccs1)c(C(F)(F)F)[n+]2[O-] | 6.46 | 5.23 | 16.74 |  |
| COC(=O)c1ccc2c(c1)[n+]([O-])c(C(=O)c1ccc3ccccc3c1)c(C(F)(F)F)[n+]2[O-] | 5.28 |  |  |  |
| CCOC(=O)Cc1c(C(=O)OCC)[n+]([O-])c2cc(C(=O)OC)ccc2[n+]1[O-] | 5.72 |  |  |  |
| CCOC(=O)c1ccc2c(c1)[n+]([O-])c(C(=O)OC)c(C)[n+]2[O-] | 5.73 | < 4.00 | >53.19 |  |
| CCOC(=O)c1ccc2c(c1)[n+]([O-])c(C(=O)OCC)c(C)[n+]2[O-] | 5.38 |  |  |  |
| CCOC(=O)c1ccc2c(c1)[n+]([O-])c(C(N)=O)c(C)[n+]2[O-] | 5.83 | < 4.00 | >68.02 |  |
| CCOC(=O)c1ccc2c(c1)[n+]([O-])c(C(=O)c1ccccc1)c(C)[n+]2[O-] | 5.71 | < 4.00 | >51.81 |  |
| CCOC(=O)c1ccc2c(c1)[n+]([O-])c(C(=O)Nc1ccccc1)c(C)[n+]2[O-] |  |  |  | ND(Insoluble) |
| CCOC(=O)c1ccc2c(c1)[n+]([O-])c(C(=O)OCc1ccccc1)c(C)[n+]2[O-] |  |  |  | ND(Insoluble) |
| CCOC(=O)c1ccc2c(c1)[n+]([O-])c(C(C)=O)c(C(F)(F)F)[n+]2[O-] | 5.70 | 4.88 | 6.6 |  |
| CCOC(=O)c1ccc2c(c1)[n+]([O-])c(C(=O)CC)c(C(F)(F)F)[n+]2[O-] | 4.74 |  |  |  |
| CCOC(=O)c1ccc2c(c1)[n+]([O-])c(C(=O)c1cccs1)c(C(F)(F)F)[n+]2[O-] | 5.60 | 5.17 | 2.69 |  |
| CCOC(=O)c1ccc2c(c1)[n+]([O-])c(C(=O)c1ccc3ccccc3c1)c(C(F)(F)F)[n+]2[O-] |  |  |  | ND(Insoluble) |
| CCOC(=O)c1ccc2c(c1)[n+]([O-])c(C(=O)c1ccco1)c(C(F)F)[n+]2[O-] | 5.42 |  |  |  |
| CCOC(=O)c1ccc2c(c1)[n+]([O-])c(C(=O)OCC)c(-c1ccccc1)[n+]2[O-] | 5.15 |  |  |  |

| Structure (SMILES) | pIC50 (Entamoeba histolytica) | pIC50 (Vero) | Ratio IC50 [1] | IC50 (Entamoeba histolytica) |
| --- | --- | --- | --- | --- |
| O=C(O)c1ccc2no[n+]([O-])c2c1 |  |  |  | ND(Insoluble) |
| COC(=O)c1ccc2no[n+]([O-])c2c1 | 4.13 |  |  |  |
| COC(=O)c1ccc2c(c1)[n+]([O-])c(C(C)=O)c(C)[n+]2[O-] | 5.85 | < 4.00 | >70.92 |  |
| COC(=O)c1ccc2c(c1)[n+]([O-])c(C(=O)OC)c(C)[n+]2[O-] | 5.38 |  |  |  |
| CCOC(=O)c1c(C)[n+]([O-])c2ccc(C(=O)OC)cc2[n+]1[O-] | 5.70 | < 4.00 | >50.25 |  |
| COC(=O)c1ccc2c(c1)[n+]([O-])c(C(=O)OC(C)(C)C)c(C)[n+]2[O-] |  |  |  | ND(Insoluble) |
| COC(=O)c1ccc2c(c1)[n+]([O-])c(C(=O)c1ccccc1)c(C)[n+]2[O-] | 5.46 |  |  |  |
| COC(=O)c1ccc2c(c1)[n+]([O-])c(C(=O)Nc1ccccc1)c(C)[n+]2[O-] | 5.38 |  |  |  |
| CCOC(=O)c1c(-c2ccccc2)[n+]([O-])c2ccc(C(=O)OC)cc2[n+]1[O-] | 4.91 |  |  |  |
| COC(=O)c1ccc2c(c1)[n+]([O-])c(C(C)=O)c(C(F)(F)F)[n+]2[O-] | 5.82 | 5.48 | 2.14 |  |
| COC(=O)c1ccc2c(c1)[n+]([O-])c(C(=O)C(C)C)c(C(F)(F)F)[n+]2[O-] | 5.73 | 5.16 | 3.7 |  |
| COC(=O)c1ccc2c(c1)[n+]([O-])c(C(=O)c1ccccc1)c(C(F)(F)F)[n+]2[O-] | 5.22 |  |  |  |
| [O-][n+]1onc2ccccc21 [BENZO[C][1,2,5]OXADIAZOLE 1-OXIDE] | 4.92 |  |  |  |
| Cc1ncc([N+](=O)[O-])n1CCO [METRONIDAZOLE] | 5.35 | < 4.00 | >22.22 |  |
| CC(=O)Oc1ccccc1C(=O)Nc1ncc([N+](=O)[O-])s1 [NITAZOXANIDE] | 5.41 | 4.97 | 2.75 |  |
